Measured values taken from ChEMBL document CHEMBL5244249, “Discovery of tofacitinib derivatives as orally active antitumor agents based on the scaffold hybridization strategy” (Eur J Med Chem, 2020).
Active and inactive are the calls of the source. The rule behind the calls is not given here.

Experiments:
[1] = Toxicity in SCID mouse xenografted with human MGC-803 cells assessed as effect on heart at 12.5 to 25 mg/kg, IG administered for 21 days by H&E staining based histopathological analysis; type: organism-based; settings: in vivo, po, 504 h, dose 12.5-25 mg/kg, time 21 day
Method in brief: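 SCID mice bearing subcutaneous MGC-803 xenografts (right side) dosed with 12.5 or 25 mg/kg over 21 days, 0.5% CMC-Na vehicle as control; body weight and tumor size monitored periodically; major organs examined histopathologically at end; means ± SD.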

[2] = system: MGC-803; experiment: Induction of apoptosis in human MGC-803 cells assessed as late apoptotic cells at 5 uM incubated for 24 hrs by Annexin V-FITC/PI staining based flow cytometric analysis (reference value: 3.8 %); type: functional
[3] = system: MGC-803; experiment: Cell cycle arrest in human MGC-803 cells assessed as S phase cells at 10 uM incubated for 24 hrs by RNase/PI staining based flow cytometric analysis (reference value: 27.1%); type: functional
[4] = Activation of MAPK pathway in human MGC-803 cells assessed as change in p38 total expression at 5 to 10 uM incubated for 24 hrs by Western blot analysis; type: cell-based; settings: dose 5-10 µM
[5] = system: MGC-803; experiment: Cell cycle arrest in human MGC-803 cells assessed as S phase cells at 7.5 uM incubated for 24 hrs by RNase/PI staining based flow cytometric analysis (reference value: 27.1%); type: functional
[6] = system: MGC-803; experiment: Induction of mitochondrial dysfunction in human MGC-803 cells assessed as increase in green fluorescence intensity at 7.5 uM incubated for 24 hrs by JC-1 staining based fluorescence microscopic analysis (reference value: 9.9%); type: functional
[7] = system: MGC-803; experiment: Induction of apoptosis in human MGC-803 cells assessed as viable cells at 7.5 uM incubated for 48 hrs by Annexin V-FITC/PI staining based flow cytometric analysis (reference value: 96.7 %); type: functional; settings: read-out: Activity
[8] = system: MGC-803; experiment: Induction of apoptosis in human MGC-803 cells assessed as necrotic cells at 7.5 uM incubated for 48 hrs by Annexin V-FITC/PI staining based flow cytometric analysis (reference value: 0.3 %); type: functional
[9] = system: MGC-803; experiment: Induction of apoptosis in human MGC-803 cells assessed as viable cells at 10 uM incubated for 48 hrs by Annexin V-FITC/PI staining based flow cytometric analysis (reference value: 96.7 %); type: functional; settings: read-out: Activity
[10] = system: MGC-803; experiment: Induction of apoptosis in human MGC-803 cells assessed as cell rounding up at 5 to 10 uM incubated for 24 hrs by Hoechst 33342 staining based fluorescence microscopic analysis; type: functional; settings: dose 5-10 µM
Method in brief: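 MGC-803 cells exposed to 0, 5, 7.5 or 10 μM; cell morphology imaged and nuclear morphology examined by staining. Mean ± SD, three independent experiments.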

[11] = system: MGC-803; experiment: Induction of mitochondrial dysfunction in human MGC-803 cells assessed as upregulation of gammaH2AX expression at 5 to 10 uM incubated for 24 hrs by Western blot analysis; type: functional, cell-based; settings: dose 5-10 µM
Method in brief: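 Western blot of caspase 9, 3, 7, PARP and γH2A.X in MGC-803 lysates after 24 h exposure to 5, 7.5 or 10 μM; band quantitation; mean ± SD from three independent experiments.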

[12] = system: MGC-803; experiment: Induction of mitochondrial dysfunction in human MGC-803 cells assessed as increase in green fluorescence intensity at 10 uM incubated for 24 hrs by JC-1 staining based fluorescence microscopic analysis (reference value: 9.9%); type: functional
[13] = system: MGC-803; experiment: Antitumor activity against human MGC-803 cells xenografted in SCID mouse assessed as decrease in average tumor weight at 25 mg/kg, IG administered for 21 days relative to control; type: functional; design: scale not given: the % may be the effect or the level left; settings: time 21 day
Method in brief: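 MGC-803 cells implanted subcutaneously on the right side of SCID mice; dosed at 12.5 or 25 mg/kg in 0.5% CMC-Na (vehicle control) for 21 days. Body weight and tumor size recorded periodically; tumors excised and weighed at end. Means ± SD.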

[14] = system: MGC-803; experiment: Induction of apoptosis in human MGC-803 cells assessed as viable cells at 10 uM incubated for 24 hrs by Annexin V-FITC/PI staining based flow cytometric analysis (reference value: 90.3 %); type: functional; settings: read-out: Activity
[15] = system: MGC-803; experiment: Induction of apoptosis in human MGC-803 cells assessed as necrotic cells at 5 uM incubated for 48 hrs by Annexin V-FITC/PI staining based flow cytometric analysis (reference value: 0.3 %); type: functional
[16] = system: MGC-803; experiment: Inhibition of colony formation in human MGC-803 cells at 1 uM incubated for 9 days by crystal violet staining based analysis relative to control; type: functional; settings: MGC-803, 216 h, time 9 day
Method in brief: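 Clonogenic assay: MGC-803 cells grown 9 days with 0, 1, 2 or 3 μM; colonies counted and inhibition rate calculated against untreated control; mean ± SD of three independent experiments.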

[17] = system: MGC-803; experiment: Cell cycle arrest in human MGC-803 cells assessed as G0/G1 phase cells at 10 uM incubated for 24 hrs by RNase/PI staining based flow cytometric analysis (reference value: 54.99%); type: functional
[18] = system: MGC-803; experiment: Induction of apoptosis in human MGC-803 cells assessed as late apoptotic cells at 5 uM incubated for 48 hrs by Annexin V-FITC/PI staining based flow cytometric analysis (reference value: 0.5 %); type: functional
[19] = system: MGC-803; experiment: Induction of apoptosis in human MGC-803 cells assessed as decrease in Mcl-1 protein expression at 5 to 10 uM incubated for 24 hrs by Western blot analysis; type: functional, cell-based; settings: dose 5-10 µM
Method in brief: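 After 24 h exposure of MGC-803 cells, Bcl-2, Mcl-1, Bax and cytochrome c release assessed by Western blot with band quantitation; mean ± SD from three independent experiments.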

[20] = system: MGC-803; experiment: Cell cycle arrest in human MGC-803 cells assessed as G0/G1 phase cells at 7.5 uM incubated for 24 hrs by RNase/PI staining based flow cytometric analysis (reference value: 54.99%); type: functional
[21] = system: MGC-803; experiment: Induction of apoptosis in human MGC-803 cells assessed as late apoptotic cells at 7.5 uM incubated for 48 hrs by Annexin V-FITC/PI staining based flow cytometric analysis (reference value: 0.5 %); type: functional
[22] = system: MGC-803; experiment: Induction of apoptosis in human MGC-803 cells assessed as viable cells at 5 uM incubated for 48 hrs by Annexin V-FITC/PI staining based flow cytometric analysis (reference value: 96.7 %); type: functional; settings: read-out: Activity
[23] = Cytotoxicity against human GES1 cells assessed as inhibition of cell growth incubated for 72 hrs by MTT assay; type: toxicity, cell-based
[24] = system: MGC-803; experiment: Antiproliferative activity against human MGC-803 cells assessed as decrease in cell viability at 10 uM preincubated with SB203580 for 4 hrs followed by compound addition and measured after 24 hrs by MTT assay; type: functional, cell-based
Method in brief: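 MGC-803 cells pre-incubated 4 h with SB203580 (4 μM) or SP600125 (20 μM), then exposed to 10 μM test compound for 24 h; viability by MTT, expressed as percent of control. Mean ± SD, three independent experiments.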

[25] = system: MGC-803; experiment: Induction of apoptosis in human MGC-803 cells assessed as early apoptotic cells at 5 uM incubated for 24 hrs by Annexin V-FITC/PI staining based flow cytometric analysis (reference value: 3.9 %); type: functional
[26] = Activation of MAPK pathway in human MGC-803 cells assessed as change in phosphorylated Erk1/2 expression at 5 to 10 uM incubated for 24 hrs by Western blot analysis; type: cell-based; settings: dose 5-10 µM

## Cc1cc(N2CC[C@@H](C)[C@@H](N(C)c3ncnc4[nH]ccc34)C2)n2nc(SCc3ccc(C(F)(F)F)cc3)nc2n1
[1]
  Activity: Non-Toxic
[2]
  Activity: 8.8%
[3]
  Activity: 28.14%
[4]
  Activity: inactive
[5]
  Activity: 29.36%
[6]
  Activity: 39.1%
[7]
  viability at 7.5 µM: 22.1%
[8]
  Activity: 1.6%
[9]
  viability at 10 µM: 17%
[10]
  Activity: Active
[11]
  Activity: Active
[12]
  Activity: 49.1%
[13]
  Activity: 53%
[14]
  viability at 10 µM: 57.1%
[15]
  Activity: 0.9%
[16]
  inhibition at 1 µM: 31%
[17]
  Activity: 56.74%
[18]
  Activity: 17.2%
[19]
  Activity: Active
[20]
  Activity: 56.42%
[21]
  Activity: 67.5%
[22]
  viability at 5 µM: 73.4%
[23]
  IC50 at 72 h: 17.3 µM
[24]
  Activity: inactive
[25]
  Activity: 5.5%
[26]
  Activity: inactive
